Experiment [1] is described as follows: inhibitors of TNFa-induced NFkB p65 translocation, primary screen, imaging, HUVEC, MLSMR starter and 10KST1 sets (AID 438;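 active = inhibition above 20% together with a positive visual image hit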;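 note: compound added about 3h40 before a 20 min TNFalpha stimulation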;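 for inhibition: signal is the nuclear over cytoplasmic p65 intensity ratio per well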). The settings on record: HUVEC TNFa-induced p65 nuclear translocation; cell count: measured here: nuclei count (cytotoxicity indicator), at 2.08 µM; inhibition: at 2 µM, stronger effect = higher value, 0% TNFa-plus-vehicle, 100% no-TNFa wells.
Experiment [2] in a line: inhibitors of mutant huntingtin aggregation, primary screen, imaging, exon1htt(103Q)mCFP cells, high-content imaging (AID 483;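 active = visual image review flags a hit and inhibition of aggregation exceeds 20%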;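 note: compound exposure lasted 3 days before fixation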;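 for nuclei count: percent of the per-plate median nuclei count of sample wells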). The settings on record: exon1htt(103Q)mCFP cell line, aggregate imaging, at 2 µM; inhibition of aggregation: stronger effect = higher value; nuclei count: measured here: cell count, toxicity.
The nature of experiment [3]: inhibitors of E-selectin induction by TNFa, primary screen, imaging, HUVEC, immunofluorescence, MLSMR starter and 10KST1 sets (AID 487;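 active = visually confirmed hit in the image check and inhibition above 20%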;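 for inhibition: signal is fraction of cell area covered by stained E-selectin grains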;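 for nuclei count: 100% = median nuclei count of all wells on the same plate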). To be noted: HUVEC TNFalpha-induced E-selectin immunofluorescence imaging, at 2 µM; inhibition: stronger effect = higher value; nuclei count: measured here: cell number, toxicity.
The target of experiment [4] is Voltage-gated potassium channel subunit beta-2 (Rattus norvegicus) (UniProt P62483). As to the kind of experiment: KvBeta enzyme negative modulators, primary screen, biochemical, NADPH fluorescence (AID 622;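 active = fluorescence slope higher than the sample average by over 3 SD, cut at about -0.22 in these data, passing the limit was not always enough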;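 note: slope of raw intensity against log time taken from 70 to 1610 s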). The settings on record: recombinant KvBeta, 4-cyanobenzaldehyde reduction, at 10 µM, stronger effect = higher value.
For experiment [5] the target is unchanged. As to the kind of experiment: KvBeta positive modulators, primary screen, biochemical, NADPH fluorescence (AID 623;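 active = NADPH fluorescence slope more negative than the mean of all samples by about 3 SD, 99.7% confidence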;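 note: fluorescence intensity change per second fitted from 20 to 320 s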). To be noted: Recombinant KvBeta, NADPH fluorescence decrease slope, 10 min; at 10 µM; stronger effect = lower value.
Experiment [6] has as its target Alpha-2C adrenergic receptor (Homo sapiens) (UniProt P18825). Nature of the experiment: modulators of alpha2C/GIRK thallium flux, primary screen, cell-based, HEK293 alpha2C/GIRK1/2 (AID 624).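 Note: slope of fluorescence ratio to pre-addition baseline per second over 15 to 24 s.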 The settings on record: thallium flux BTC fluorescence, at 10 µM, actives lie on both sides.
Experiment [7] can be described thus: inhibitors of larval lipid processing in zebrafish, primary screen, whole organism, PED6 fluorescence, gall bladder and intestine (AID 686;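 active = a full or partial loss of lipid-probe fluorescence in the fish gall bladder, intestine or both, judged by eye; inactive = no fluorescence loss, or compound toxic to the fish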;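 note: larvae 5 to 7 days old with five fish per well; signal comes from phospholipase A2 cleavage of quenched PED6 carried via bile; overnight exposure to compound and PED6 before scoring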). To be noted: Zebrafish larvae PED6 lipid processing, fluorescence scoring; screened at 20 µM (by protocol). In outline:
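Test system – live zebrafish larvae aged 5-7 days, whole organism · Buffer or medium – E3 fish medium · Reagent – quenched phospholipase substrate PED6, 100 nM final, ingested by larvae · Doses – 20 µM single dose · Incubation – overnight compound and PED6 incubation · Technique – visual fluorescence microscopy scoring of gall bladder, gut · Read-out basis – visual per-well fluorescence inhibition score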

Experiment [8] in a line: inhibitors of Sendai virus-induced IRF3 signaling, primary screen, TLR/RLR signaling modifier project, cell-based, Sendai virus stimulus, luciferase, 10K MLSCN set (AID 602276;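 active = inhibition at or above 50% at 10 µM; inactive = inhibition below 50%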;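 note: firefly luciferase from ISG56 promoter only with Renilla not read in this screen; 0% = Sendai virus plus DMSO and 100% = medium plus DMSO without virus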). To be noted: HEK293 RL24 IRF3 luciferase reporter, at 10 µM, stronger effect = higher value.
Experiment [9] is described as follows: inhibitors of poly I:C-induced TLR3 signaling, primary screen, cell-based, poly I:C stimulus, luciferase, 10K MLSCN set (AID 602277;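 active = inhibition of the reporter signal at or above 50%; inactive = inhibition below 50%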). To be noted: HEK293-TLR3 RL24 IRF3 luciferase reporter, at 10 µM, stronger effect = higher value.

Active and inactive are the calls of the source.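 Rule for the calls, unless noted: active = fluorescence slope after compound addition differing from the mean of all screened samples at 99.7% confidence, in either direction; inactive = the rest.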

Voltage-gated potassium channel subunit beta-2 (Rattus norvegicus), sequence (P62483 whole entry, looked up): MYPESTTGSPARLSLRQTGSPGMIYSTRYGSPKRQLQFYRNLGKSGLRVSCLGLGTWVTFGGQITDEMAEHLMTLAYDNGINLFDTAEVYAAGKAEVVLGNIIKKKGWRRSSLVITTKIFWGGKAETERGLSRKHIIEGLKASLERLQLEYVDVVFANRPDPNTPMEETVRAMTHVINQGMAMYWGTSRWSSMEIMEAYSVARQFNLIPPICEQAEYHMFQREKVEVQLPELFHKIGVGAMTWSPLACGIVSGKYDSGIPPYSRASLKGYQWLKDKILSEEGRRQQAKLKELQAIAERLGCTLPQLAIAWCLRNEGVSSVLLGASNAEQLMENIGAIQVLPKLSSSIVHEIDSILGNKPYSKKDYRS
Alpha-2C adrenergic receptor (Homo sapiens), sequence (P18825 whole entry, looked up): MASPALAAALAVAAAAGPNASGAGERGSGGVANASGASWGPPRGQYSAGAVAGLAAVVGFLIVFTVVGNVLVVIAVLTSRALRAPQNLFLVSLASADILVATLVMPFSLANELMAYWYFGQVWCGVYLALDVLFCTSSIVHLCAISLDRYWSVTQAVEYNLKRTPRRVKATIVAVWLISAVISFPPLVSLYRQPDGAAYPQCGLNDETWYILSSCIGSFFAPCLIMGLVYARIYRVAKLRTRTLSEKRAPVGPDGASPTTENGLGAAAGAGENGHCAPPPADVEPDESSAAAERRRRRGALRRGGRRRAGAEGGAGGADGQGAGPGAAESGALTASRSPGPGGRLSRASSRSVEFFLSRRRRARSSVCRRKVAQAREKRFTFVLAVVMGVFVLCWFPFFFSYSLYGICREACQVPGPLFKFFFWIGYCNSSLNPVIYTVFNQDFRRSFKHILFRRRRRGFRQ

The inhibition is the drop in the measured response relative to a control, in per cent. As to `O=C(CN1CCC(n2nnc3ccccc32)CC1)Nc1ccc2c(c1)CCC2`, the cell count in experiment [1] turned out to be 643. In addition, the inhibition was -9.3% (inactive) in experiment [1], -27% (inactive) in [3], 16% (inactive) in experiment [8] and 19% (inactive) in experiment [9]. In experiment [2], the inhibition of aggregation was 4.8% (inactive). In addition, the nuclei count in experiment [2] stood at 96.4%; in experiment [3] it was 107%. The fluorescence slope in experiment [4] is -0.42 (inactive). In addition, the NADPH fluorescence slope in experiment [5] is -4.8e-05 (inactive). Besides, the slope in experiment [6] was 0.00413 (inactive). In addition, the compound was classed as inactive in [7].

With `O=C(Nc1cccnc1)c1cc2c(ccc3ccccc32)o1`, the cell count in experiment [1] turned out to be 489. The inhibition is 8.1% (inactive) in experiment [1], -160% (inactive) in [3], -38.2% (inactive) in experiment [8] and -135% (inactive) in experiment [9]. Further, the inhibition of aggregation in [2] was -7.4% (inactive). In addition, the results for the nuclei count in experiment [2] and in experiment [3] were 104% and 140%, respectively. Moreover, the fluorescence slope in [4] was -0.355 (inactive). Besides, the NADPH fluorescence slope in experiment [5] is -4.5e-05 (inactive). Moreover, in [6], the slope was 0.00441 (inactive). In addition, the outcome in [7] was inactive.

Consider `COc1ccc(N=C2C(=O)Nc3ccccc32)cc1`, for which the cell count in [1] worked out at 617. Also, the inhibition is 2.4% (inactive) in experiment [1], -96.7% (inactive) in experiment [3], 13% (inactive) in experiment [8] and 28.1% (inactive) in [9]. For the same compound, the inhibition of aggregation in experiment [2] is -5% (inactive). Also, the nuclei count was 100% in experiment [2] and 138% in experiment [3]. Moreover, in experiment [4], the fluorescence slope was -0.374 (inactive). Besides, in [5], the NADPH fluorescence slope was -1.5e-06 (inactive). Also, the slope in experiment [6] is 0.00431 (inactive). Moreover, the result in experiment [7] was inactive.

Turning to `Cc1c(C)n(C(=O)CN2CCN(c3ccccn3)CC2)c2ccccc12`, the cell count in experiment [1] is 428. Moreover, the inhibition in [1] was 2.3% (inactive); in [3] it was 3.5% (inactive); in experiment [8], 8.12% (inactive); in experiment [9], 11.3% (inactive). In [2], the inhibition of aggregation was 2.9% (inactive). Moreover, the nuclei count in experiment [2] was found to be 95.7%; in experiment [3], 131%. Besides, the fluorescence slope in experiment [4] is -0.376 (inactive). Further, in experiment [5], the NADPH fluorescence slope is -3.7e-05 (inactive). Besides, in [6], the slope is 0.00497 (inactive). In addition, the outcome in experiment [7] was inactive.

Regarding `COCCNC(=S)c1ccc(OC)cc1`, the cell count in experiment [1] amounted to 318. Moreover, the inhibition in experiment [1] is 4.7% (inactive); in [3], -41.9% (inactive); in experiment [8], 4.72% (inactive); in experiment [9], 4.95% (inactive). In addition, the inhibition of aggregation in experiment [2] is 1.2% (inactive). Further, the nuclei count in [2] came out at 121%; in experiment [3], 123%. The fluorescence slope in [4] is -0.362 (inactive). The NADPH fluorescence slope in [5] is -7.4e-05 (inactive). Further, the slope in experiment [6] was 0.00489 (inactive). Also, the outcome in [7] was inactive.

Take `CCN(CC(=O)Nc1ccc2c(c1)CCC2)Cc1nc2ccccc2c(=O)[nH]1`: the cell count in experiment [1] turned out to be 382. The inhibition in experiment [1] is 1.3% (inactive); in [3], -1.6% (inactive); in [8] it was 13.7% (inactive); in experiment [9], 14.8% (inactive). Also, the inhibition of aggregation in [2] is -17.4% (inactive). The nuclei count in experiment [2] and in [3] was 102% throughout. Moreover, the fluorescence slope in experiment [4] is -0.455 (inactive). In addition, the NADPH fluorescence slope in experiment [5] is -3.6e-05 (inactive). Further, in [6], the slope was 0.00524 (inactive). For the same compound, the call in experiment [7] was inactive.

In the case of `CN1C(=O)c2oc3ccccc3c(=O)c2C1c1ccccn1` (stereo not given), the cell count in experiment [1] was determined as 404. The inhibition in experiment [1] is 5.4% (inactive); in experiment [3], -28.5% (inactive); in experiment [8] it was 18% (inactive); in experiment [9] it was 12% (inactive). Also, the inhibition of aggregation in experiment [2] is -16.4% (inactive). In addition, the nuclei count in experiment [2] was found to be 106%; in experiment [3], 87.5%. Besides, the fluorescence slope in [4] was -0.437 (inactive). Moreover, the NADPH fluorescence slope in experiment [5] was -4.2e-05 (inactive). Further, the slope in experiment [6] was 0.00452 (inactive). Also, the compound was called inactive in [7].

In the case of `Cc1ccc(F)cc1NC(=O)C1CCCN(c2ncccn2)C1` (stereo not given), the cell count in [1] came to 692. Moreover, the inhibition is -7.8% (inactive) in experiment [1], -56.9% (inactive) in experiment [3], 7.51% (inactive) in experiment [8] and 9.04% (inactive) in [9]. The inhibition of aggregation in experiment [2] is -34.5% (inactive). In addition, the nuclei count in experiment [2] was determined as 117%; in experiment [3], 118%. Further, the fluorescence slope in experiment [4] was -0.357 (inactive). Further, in [5], the NADPH fluorescence slope is -1.9e-05 (inactive). In experiment [6], the slope was 0.00523 (inactive). Besides, the result in experiment [7] was inactive.

As for `Cc1cnc(NC(=O)CSc2nnc(-c3ccccc3)n2Cc2ccccc2)s1`, in [1], the cell count is 682. Also, the inhibition in experiment [1] was -5.5% (inactive); in [3], -19.9% (inactive); in experiment [8], -3.73% (inactive); in experiment [9] it was -7.1% (inactive). Further, in experiment [2], the inhibition of aggregation is 14.8% (inactive). In addition, the nuclei count in [2] came out at 102%; in [3], 105%. The fluorescence slope in experiment [4] was -0.493 (inactive). In [5], the NADPH fluorescence slope is 5.3e-05 (inactive). In addition, the slope in experiment [6] was 0.00426 (inactive). Also, the compound was called inactive in experiment [7].

As to `COc1ccc(NC(=O)N2CCC(c3nc(-c4cccs4)no3)CC2)cc1`, in experiment [1], the cell count was 486. Moreover, the inhibition in experiment [1] is -35.7% (inactive); in experiment [3] it was -41.5% (inactive); in [8] it was -1.92% (inactive); in [9] it was -22% (inactive). Also, the inhibition of aggregation in experiment [2] is 1.4% (inactive). The nuclei count in [2] amounted to 56.4%; in experiment [3] it was 102%. Also, in experiment [4], the fluorescence slope was -0.36 (inactive). Also, in experiment [5], the NADPH fluorescence slope was -5.2e-05 (inactive). Moreover, the slope in experiment [6] is 0.00458 (inactive). The compound was classed as inactive in [7].

The values are drawn from PubChem BioAssay.
